Data from ChEMBL document CHEMBL2086239, “Synthesis and biological evaluation of combretastatin-amidobenzothiazole conjugates as potential anticancer agents” (Eur J Med Chem, 2012).
Activity calls are given as the source filed them. The rule behind the calls is not given here.

Tests used:
A549 = assay: Cytotoxicity against human A549 cells assessed as inhibition of cell growth at 10 uM after 48 hrs by SRB assay relative to control; assay type: functional; conditions: A549, 48 h, read-out: GI
Summary of the method: (§1)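 SRB protein assay in DMEM with 10% FBS at 37 °C, 5% CO2, 100% relative humidity. Cells seeded in 96-well plates, incubated 24 h, then exposed to drug at 10 µM for 48 h and processed per standard protocol. Absorbance read at 560 nm; growth percentage calculated for test wells relative to control wells.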

THP-1 = assay: Cytotoxicity against human THP1 cells after 48 hrs assessed as inhibition of cell growth at 10 uM after 48 hrs by SRB assay relative to control; assay type: functional; summary of the method: as §1
IMR-32 = assay: Cytotoxicity against human IMR32 cells after 48 hrs assessed as inhibition of cell growth at 10 uM after 48 hrs by SRB assay relative to control; assay type: functional; conditions: IMR-32, 48 h, read-out: GI; summary of the method: as §1
MCF7 [1] = assay: Cytotoxicity against human MCF7 cells after 48 hrs assessed as inhibition of cell growth at 10 uM after 48 hrs by SRB assay relative to control; assay type: functional; conditions: MCF7, 48 h, read-out: GI; summary of the method: as §1
RPMI-8226 = assay: Growth inhibition of human RPMI8226 cells after 48 hrs by SRB assay; assay type: functional; conditions: RPMI-8226, 48 h
Summary of the method: (§2)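 NCI 60-cell-line screen: after preliminary screening, tested at five dose concentrations on 59 human tumour lines covering leukemia, lung, colon, CNS, melanoma, ovarian, renal, prostate and breast.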

EKVX = assay: Growth inhibition of human EKVX cells after 48 hrs by SRB assay; assay type: functional; summary of the method: as §2
HOP-92 = assay: Growth inhibition of human HOP92 cells after 48 hrs by SRB assay; assay type: functional; conditions: HOP-92, 48 h; summary of the method: as §2
NCI-H226 = assay: Growth inhibition of human NCI-H226 cells after 48 hrs by SRB assay; assay type: functional; conditions: NCI-H226, 48 h; summary of the method: as §2
NCI-H522 = assay: Growth inhibition of human NCI-H522 cells after 48 hrs by SRB assay; assay type: functional; conditions: NCI-H522, 48 h; summary of the method: as §2
COLO 205 = assay: Growth inhibition of human COLO205 cells after 48 hrs by SRB assay; assay type: functional; conditions: COLO 205, 48 h; summary of the method: as §2
HCC 2998 = assay: Growth inhibition of human HCC2998 cells after 48 hrs by SRB assay; assay type: functional; conditions: HCC 2998, 48 h; summary of the method: as §2
HCT-116 = assay: Growth inhibition of human HCT116 cells after 48 hrs by SRB assay; assay type: functional; conditions: HCT-116, 48 h; summary of the method: as §2
SF-539 = assay: Growth inhibition of human SF539 cells after 48 hrs by SRB assay; assay type: functional; conditions: SF-539, 48 h
Summary of the method: (§3)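 NCI 60-cell-line panel, five-dose testing after preliminary screen; sulforhodamine B protein assay in DMEM with 10% FBS, 37 °C, 5% CO2, 100% humidity. Cells seeded and incubated 24 h before compound addition, then exposed 48 h. Absorbance read at 560 nm; growth percentage relative to control wells; GI50 taken as concentration giving 50% growth inhibition.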

U-251 = assay: Growth inhibition of human U251cells after 48 hrs by SRB assay; assay type: functional; conditions: U-251, 48 h; summary of the method: as §3
M14 = assay: Growth inhibition of human M14 cells after 48 hrs by SRB assay; assay type: functional; conditions: M14, 48 h; summary of the method: as §2
SK-MEL-2 = assay: Growth inhibition of human SK-MEL-2 cells after 48 hrs by SRB assay; assay type: functional; conditions: SK-MEL-2, 48 h; summary of the method: as §3
UACC-257 = assay: Growth inhibition of human UACC257 cells after 48 hrs by SRB assay; assay type: functional; conditions: UACC-257, 48 h; summary of the method: as §3
OVCAR-3 = assay: Growth inhibition of human OVCAR3 cells after 48 hrs by SRB assay; assay type: functional; conditions: OVCAR-3, 48 h; summary of the method: as §2
NCI/ADR-RES = assay: Growth inhibition of human NCI/ADR-RES cells after 48 hrs by SRB assay; assay type: functional; summary of the method: as §2
ACHN = assay: Growth inhibition of human ACHN cells after 48 hrs by SRB assay; assay type: functional; summary of the method: as §2
UO-31 = assay: Growth inhibition of human UO31 cells after 48 hrs by SRB assay; assay type: functional; conditions: UO-31, 48 h; summary of the method: as §3
MCF7 [2] = assay: Growth inhibition of human MCF7 cells after 48 hrs by SRB assay; assay type: functional; conditions: MCF7, 48 h; summary of the method: as §2
BT-549 = assay: Growth inhibition of human BT549 cells after 48 hrs by SRB assay; assay type: functional; conditions: BT-549, 48 h; summary of the method: as §2
[3] = Inhibition of tubulin polymerization after 30 mins to 1 hr by spectrophotometry
Summary of the method: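 This was a kit-based tubulin polymerization assay. Kit tubulin in G-PEM buffer was incubated with compounds, and polymerization was followed as optical density at 340 nm for 30 min to 1 h. Inhibition was read as a decrease in OD. Nocodazole and paclitaxel were run as reference destabilizer and stabilizer.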

MCF7 [4] = assay: Inhibition of microtubule organization in human MCF7 cells at 4 uM after 24 hrs by immunofluorescence analysis; assay type: cell-based
Summary of the method: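 MCF-7 cells were grown in DMEM with 10% fetal calf serum and penicillin/streptomycin at 37 °C and 5% CO2. Cells on cover slips were treated for 24 h, then fixed in 4% paraformaldehyde for 20 min. They were permeabilised with 0.2% Triton X-100, held in methanol at 4 °C overnight and blocked with 1% BSA. Staining used anti-α-tubulin (1:100, 2 h RT), FITC secondary and a DAPI/PI mount, with confocal imaging.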

[5] = biological target: Mitogen-activated protein kinase; ERK1/ERK2 (Homo sapiens) (UniProt P27361+P28482); assay: Inhibition of nuclear translocation of phosphorylated ERK1/2 in human MCF7 cells at 4 uM after 24 hrs by immunofluorescence assay; assay type: cell-based
Summary of the method: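 MCF-7 cells (DMEM, 10% fetal calf serum, 37 °C, 5% CO2) were treated on cover slips for 24 h. They were fixed in 4% paraformaldehyde, permeabilised with 0.2% Triton X-100, held in methanol at 4 °C overnight and blocked with 1% BSA for 60 min. Anti-phospho-ERK antibody (1:100, 2 h RT) was followed by FITC anti-rabbit secondary for 1 h and a DAPI/PI mount. Subcellular pERK localisation was imaged by confocal microscopy.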

MCF7 [6] = assay: Cytotoxicity against human MCF7 cells at 4 uM after 24 hrs by MTT assay; assay type: functional, cell-based
Summary of the method: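 MCF-7 cells grown in DMEM with 10% fetal calf serum, penicillin and streptomycin at 37 °C, 5% CO2. Seeded at 10,000 cells/well, incubated overnight, then treated 24 h at 4 µM. Medium replaced with fresh medium plus MTT dye, incubated 2 h at 37 °C. Absorbance read at 570 nm; O.D. taken as viability versus untreated control.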

Chain of Mitogen-activated protein kinase; ERK1/ERK2 (Homo sapiens) (P27361 whole entry, looked up): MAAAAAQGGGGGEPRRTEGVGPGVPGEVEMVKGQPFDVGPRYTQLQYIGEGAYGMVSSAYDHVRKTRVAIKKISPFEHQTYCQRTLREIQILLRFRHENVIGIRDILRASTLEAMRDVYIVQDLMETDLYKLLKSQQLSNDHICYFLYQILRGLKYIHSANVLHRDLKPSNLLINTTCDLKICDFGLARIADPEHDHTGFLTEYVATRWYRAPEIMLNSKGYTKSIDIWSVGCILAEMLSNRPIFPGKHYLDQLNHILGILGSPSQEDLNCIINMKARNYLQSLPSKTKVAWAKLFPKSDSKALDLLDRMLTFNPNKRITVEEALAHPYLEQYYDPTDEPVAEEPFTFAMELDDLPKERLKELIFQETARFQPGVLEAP
Chain of Mitogen-activated protein kinase; ERK1/ERK2 (Homo sapiens) (P28482 whole entry, looked up): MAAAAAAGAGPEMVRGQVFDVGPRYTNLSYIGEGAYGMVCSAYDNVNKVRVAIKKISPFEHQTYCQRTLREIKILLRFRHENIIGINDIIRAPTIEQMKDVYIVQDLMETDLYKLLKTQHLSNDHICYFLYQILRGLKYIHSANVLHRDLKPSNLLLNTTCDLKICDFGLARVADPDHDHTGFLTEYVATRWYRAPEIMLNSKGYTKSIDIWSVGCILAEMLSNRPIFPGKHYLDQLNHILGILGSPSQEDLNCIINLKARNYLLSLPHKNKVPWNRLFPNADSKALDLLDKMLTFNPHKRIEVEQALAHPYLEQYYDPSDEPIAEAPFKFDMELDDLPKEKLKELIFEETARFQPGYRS

In the case of `COc1ccc(/C=C\c2cc(OC)c(OC)c(OC)c2)cc1OCC(=O)Nc1nc2ccccc2s1`, the inhibition of growth at 10 µM (A549) is reported as 44%, the “growth inhibition (GI)” value (THP-1) is reported as “inactive” and the inhibition of growth at 10 µM (IMR-32) is reported as 91%. It also gave an inhibition of growth at 10 µM (MCF7 [1]) of 72%, a GI50 (RPMI-8226) of 150 nM and a GI50 (EKVX) of 38 nM. The GI50 (HOP-92) was 39 nM, the GI50 (NCI-H226) was 270 nM and the GI50 (NCI-H522) was 79 nM. For the same compound, the GI50 (COLO 205) was 2830 nM, the GI50 (HCC 2998) was 370 nM and the GI50 (HCT-116) was 46 nM. For the same compound, the GI50 (SF-539) was 45 nM, the GI50 (U-251) was 48 nM and the GI50 (M14) was 72 nM. It also gave a GI50 (SK-MEL-2) of 180 nM, a GI50 (UACC-257) of 11000 nM and a GI50 (OVCAR-3) of 43 nM. For the same compound, the GI50 (NCI/ADR-RES) was 33 nM, the GI50 (ACHN) was 93 nM and the GI50 (UO-31) was 580 nM. The GI50 (MCF7 [2]) was 51 nM, the GI50 (BT-549) was 410 nM and the IC50 [3] was 5000 nM. The inhibition (MCF7 [4]) was “Active”, the inhibition [5] was “Active” and the Activity (MCF7 [6]) was “Active”.
